Test results from ChEMBL document CHEMBL3124805, “Anti-allodynic effect of 2-(aminomethyl)adamantane-1-carboxylic acid in a rat model of neuropathic pain: a mechanism dependent on CaV2.2 channel inhibition” (Bioorg Med Chem, 2014).
Activity calls are given as the source filed them.

Key:
Rattus norvegicus [1] = assay: Anti-allodynic activity in Sprague-Dawley rat spinal nerve ligation-induced neuropathic pain model assessed as tactile allodynia at 10 to 300 ug administered intrathecally measured after 4 hrs by von frey filament based paw withdrawal threshold method; format: functional, organism-based
Procedure, shortened: (§1)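 Rats 140–160 g, 12/12 h light/dark, food and water ad libitum. Spinal nerve ligation under ketamine/xylazine (45:12 mg/kg i.p.). An intrathecal PE-10 catheter was placed to the lumbar level via the atlantooccipital membrane, followed by 5 d recovery. Rats with motor impairment were excluded. Bolus doses of 10–300 µg/rat were given to allodynic rats, against vehicle. 50% paw withdrawal threshold to von Frey filaments after 30–40 min acclimation on mesh.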

[2] = biological target: Cav1.3/Cav beta3 complex (Rattus norvegicus) (UniProt P27732+P54287); assay: Inhibition of rat recombinant Cav1.3/Cavbeta3 expressed in HEK-293 cell assessed as current density at 500 uM after 3 hrs by whole-cell patch clamp technique; format: cell-based; details: HEK293
Procedure, shortened: (§2)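 Rat CaV1.3α1 (pcDNA6/His) was transiently co-transfected with β3, with or without α2δ-1, plus GFP into HEK-293 cells. Cells were incubated 3 h with 500 µM, then whole-cell Ba²⁺ current–voltage relationships were recorded at 22–24 °C, normalized to membrane capacitance. n = 9 with α2δ-1; n = 5–7 without.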

HEK293 [3] = assay: Inhibition of rabbit recombinant Cav2.2/rat recombinant Cavbeta3/Cavalpha2delta-1 expressed in HEK-293 cell assessed as decrease in current density at 500 uM at holding potential of -80 mV after 3 hrs by whole-cell patch clamp technique; format: cell-based
Procedure, shortened: (§3)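 HEK-293 cells were transiently co-transfected (lipofection) with CaV subunit cDNAs plus a GFP plasmid. Cells were split at ~10% confluence 2 days later and GFP-positive cells recorded ~4 h after. Cells were preincubated 1–3 h in medium with 500 µM compound (water stock). Whole-cell Ba²⁺ currents were recorded at 22–24 °C with CsCl/EGTA/MgATP pipette solution, pH 7.1, P/4 leak subtraction, normalized to Cm, within 15 min of break-in. Pulses were 140 ms from Vh −80 mV. Student's t-test.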

Rattus norvegicus [4] = assay: Anti-allodynic activity in Sprague-Dawley rat spinal nerve ligation-induced neuropathic pain model assessed as reversal of tactile allodynia at 10 to 300 ug administered intrathecally measured after 1 hr by von frey filament based paw withdrawal threshold method; format: functional, organism-based; procedure, shortened: as §1
Rattus norvegicus [5] = assay: Anti-allodynic activity in Sprague-Dawley rat spinal nerve ligation-induced neuropathic pain model assessed as reversal of tactile allodynia at 10 to 300 ug administered intrathecally measured after 2 hrs by von frey filament based paw withdrawal threshold method; format: functional, organism-based; procedure, shortened: as §1
Rattus norvegicus [6] = species on record: Rattus norvegicus; assay: Toxicity in Sprague-Dawley rat spinal nerve ligation-induced neuropathic pain model assessed as reduction of corneal and pinna reflexes at 10 to 300 ug, it; format: organism-based, Cornea; details: in vivo, icv_or_intrathecal
[7] = biological target: Cav1.3/Cav beta3/Cav alpha2delta complex (Rattus norvegicus) (UniProt P54290+P27732+P54287); assay: Inhibition of rat recombinant Cav1.3/Cavbeta3/Cavalpha2delta-1 expressed in HEK-293 cell assessed as decrease in current density at 500 uM after 3 hrs by whole-cell patch clamp technique; format: cell-based; details: HEK293; procedure, shortened: as §2
HEK293 [8] = assay: Inhibition of rabbit recombinant Cav2.2/rat recombinant Cavbeta3/Cavalpha2delta-1 expressed in HEK-293 cell assessed as inhibition of channel current at 500 uM by whole-cell patch clamp technique; format: cell-based; procedure, shortened: as §3
Rattus norvegicus [9] = species on record: Rattus norvegicus; assay: Toxicity in Sprague-Dawley rat spinal nerve ligation-induced neuropathic pain model assessed as reduction of stepping at 10 to 300 ug, it; format: organism-based; details: in vivo, icv_or_intrathecal
HEK293 [10] = assay: Inhibition of rabbit recombinant Cav2.2/rat recombinant Cavbeta3/Cavalpha2delta-1 expressed in HEK-293 cell assessed as hyperpolarizing shift in half-inactivation potential at 500 uM after 3 hrs by whole cell patch clamp technique; format: cell-based; details: in the assay text read “depolarizing” for “hyperpolarizing”
Procedure, shortened: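 Transiently transfected CaV2.2α1/β3/α2δ-1 HEK-293 cells were treated 3 h with 500 µM in culture medium. Whole-cell recording at 22–24 °C. 2 s prepulses of various amplitudes from Vh −80 mV, then test pulses to +20 mV. Steady-state inactivation was fitted with a Boltzmann equation to give V½ and slope; n = 4–6.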

HEK293 [11] = assay: Inhibition of rabbit recombinant Cav2.2/rat recombinant Cavbeta3/Cavalpha2delta-1 expressed in HEK-293 cell assessed as current density at 500 uM at holding potential of -80 mV after 1 to 2 hrs by whole-cell patch clamp technique; format: cell-based; procedure, shortened: as §3
HEK293 [12] = assay: Inhibition of rabbit recombinant Cav2.2/rat recombinant Cavbeta3 expressed in HEK-293 cell assessed as current density at 500 uM after 3 hrs by whole-cell patch clamp technique; format: cell-based; procedure, shortened: as §3
Rattus norvegicus [13] = species on record: Rattus norvegicus; assay: Toxicity in Sprague-Dawley rat spinal nerve ligation-induced neuropathic pain model assessed as reduction of righting at 10 to 300 ug, it; format: organism-based; details: in vivo, icv_or_intrathecal
[14] = biological target: Voltage-dependent T-type calcium channel subunit alpha-1G (Homo sapiens) (UniProt O43497); assay: Inhibition of human recombinant Cav3.1 expressed in HEK-293 cell assessed as current density at 500 uM after 3 hrs by whole cell patch clamp technique; format: cell-based; details: HEK293
Sequence of Voltage-dependent T-type calcium channel subunit alpha-1G (Homo sapiens) (O43497 whole entry): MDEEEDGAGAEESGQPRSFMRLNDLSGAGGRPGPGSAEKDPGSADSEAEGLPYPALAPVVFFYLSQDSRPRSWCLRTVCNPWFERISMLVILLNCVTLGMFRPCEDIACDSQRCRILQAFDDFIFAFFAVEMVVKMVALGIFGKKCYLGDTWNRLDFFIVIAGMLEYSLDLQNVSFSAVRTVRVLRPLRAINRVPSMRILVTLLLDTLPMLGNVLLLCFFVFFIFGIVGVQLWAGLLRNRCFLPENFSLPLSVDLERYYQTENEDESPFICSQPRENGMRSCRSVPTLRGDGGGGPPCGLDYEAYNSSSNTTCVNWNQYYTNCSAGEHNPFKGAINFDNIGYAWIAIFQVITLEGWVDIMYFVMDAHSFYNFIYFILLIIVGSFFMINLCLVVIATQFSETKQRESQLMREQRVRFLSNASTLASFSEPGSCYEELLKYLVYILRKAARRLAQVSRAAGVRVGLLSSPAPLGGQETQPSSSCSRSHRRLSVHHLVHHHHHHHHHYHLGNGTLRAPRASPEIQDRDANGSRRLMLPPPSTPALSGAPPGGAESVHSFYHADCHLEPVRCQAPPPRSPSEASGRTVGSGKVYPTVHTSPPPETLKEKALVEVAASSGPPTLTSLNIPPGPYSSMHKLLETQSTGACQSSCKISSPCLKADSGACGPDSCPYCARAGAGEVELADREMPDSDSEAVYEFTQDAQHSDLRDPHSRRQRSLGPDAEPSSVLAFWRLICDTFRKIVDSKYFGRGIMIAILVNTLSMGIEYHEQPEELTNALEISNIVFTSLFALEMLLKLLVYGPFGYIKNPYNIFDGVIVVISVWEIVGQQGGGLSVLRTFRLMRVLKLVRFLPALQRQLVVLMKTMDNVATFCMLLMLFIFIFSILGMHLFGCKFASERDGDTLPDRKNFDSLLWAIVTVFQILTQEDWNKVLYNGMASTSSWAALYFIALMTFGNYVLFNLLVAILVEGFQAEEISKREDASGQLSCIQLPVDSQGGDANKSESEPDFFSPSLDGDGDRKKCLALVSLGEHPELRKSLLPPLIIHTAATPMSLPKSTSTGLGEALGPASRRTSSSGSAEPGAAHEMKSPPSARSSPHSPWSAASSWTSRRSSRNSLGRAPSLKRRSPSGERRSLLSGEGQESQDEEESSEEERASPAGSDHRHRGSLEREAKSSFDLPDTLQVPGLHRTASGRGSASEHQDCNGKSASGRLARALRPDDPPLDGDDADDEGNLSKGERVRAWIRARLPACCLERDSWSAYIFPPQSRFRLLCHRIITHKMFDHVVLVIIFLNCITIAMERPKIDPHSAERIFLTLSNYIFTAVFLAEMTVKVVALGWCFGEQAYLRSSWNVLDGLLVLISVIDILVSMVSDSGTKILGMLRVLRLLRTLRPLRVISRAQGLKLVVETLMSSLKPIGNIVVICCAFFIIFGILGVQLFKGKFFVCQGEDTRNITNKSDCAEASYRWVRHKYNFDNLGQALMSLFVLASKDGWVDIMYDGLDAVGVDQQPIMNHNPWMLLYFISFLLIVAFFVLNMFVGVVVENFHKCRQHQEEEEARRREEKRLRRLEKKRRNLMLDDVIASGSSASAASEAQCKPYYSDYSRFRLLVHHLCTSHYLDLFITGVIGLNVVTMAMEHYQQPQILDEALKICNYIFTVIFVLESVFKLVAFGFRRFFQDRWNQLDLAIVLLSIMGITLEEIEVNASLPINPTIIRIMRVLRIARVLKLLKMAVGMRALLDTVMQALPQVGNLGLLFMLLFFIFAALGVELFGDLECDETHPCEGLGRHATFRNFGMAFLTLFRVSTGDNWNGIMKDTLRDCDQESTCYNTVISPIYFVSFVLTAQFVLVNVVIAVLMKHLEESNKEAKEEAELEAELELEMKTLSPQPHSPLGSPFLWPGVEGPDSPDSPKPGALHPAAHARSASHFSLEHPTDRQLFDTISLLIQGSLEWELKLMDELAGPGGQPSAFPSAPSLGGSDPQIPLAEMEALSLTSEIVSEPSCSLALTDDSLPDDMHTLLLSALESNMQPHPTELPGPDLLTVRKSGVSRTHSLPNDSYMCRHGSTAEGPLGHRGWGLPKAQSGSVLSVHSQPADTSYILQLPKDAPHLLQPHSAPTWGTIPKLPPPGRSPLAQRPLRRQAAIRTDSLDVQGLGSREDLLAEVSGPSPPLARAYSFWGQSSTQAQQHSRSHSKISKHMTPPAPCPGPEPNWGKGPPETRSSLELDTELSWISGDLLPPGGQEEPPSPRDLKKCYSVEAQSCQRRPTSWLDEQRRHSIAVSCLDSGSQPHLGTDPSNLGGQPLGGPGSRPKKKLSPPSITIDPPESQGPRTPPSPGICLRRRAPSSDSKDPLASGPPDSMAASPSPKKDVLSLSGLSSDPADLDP
Procedure, shortened: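 HEK-293 cells stably expressing CaV3.1a (no auxiliary subunits) were re-seeded on poly-L-lysine coverslips and recorded ~4 h later. Cells were incubated 3 h with 500 µM. Whole-cell current–voltage relationships were recorded at 22–24 °C, normalized to Cm; n = 5–6.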

HEK293 [15] = assay: Inhibition of rabbit recombinant Cav2.2/rat recombinant Cavbeta3/Cavalpha2delta-1 expressed in HEK-293 cell assessed as decrease in inward current at 500 uM at voltages from -20 to +30 mV after 3 hrs by whole-cell patch clamp technique; format: cell-based; procedure, shortened: as §3
HEK293 [16] = assay: Inhibition of rabbit recombinant Cav2.2/rat recombinant Cavbeta3/Cavalpha2delta-1 expressed in HEK-293 cell assessed as decrease in whole cell Ba2+ current at 500 uM at holding potential of -80 mV up to 3 hrs by whole-cell patch clamp technique; format: cell-based; procedure, shortened: as §3

- inhibition [2]: inactive
- inhibition [7]: Active
- inhibition [14]: inactive
SMILES: Cl.NCC1C2CC3CC(C2)CC1(C(=O)O)C3 (stereo unspecified)
- Activity (Rattus norvegicus [1]): inactive
- inhibition (HEK293 [3]): Active
- Activity (Rattus norvegicus [4]): Active
- Activity (Rattus norvegicus [5]): Active
- Activity (Rattus norvegicus [6]): Non-toxic
- inhibition (HEK293 [8]): 30%
- Activity (Rattus norvegicus [9]): Non-toxic
- inhibition (HEK293 [10]): Active
- inhibition (HEK293 [11]): inactive
- inhibition (HEK293 [12]): inactive
- Activity (Rattus norvegicus [13]): Non-toxic
- inhibition (HEK293 [15]): Active
- inhibition (HEK293 [16]): Active
